SMILES strings stand for the structures.

Common to all, as to type: functional, organism-based
Assay [1] deals with Microdochium nivale. Nature of the assay: Antifungal activity against Fusarium nivale CGMCC 3.4600 after 48 hrs by Alamar blue assay. Particulars: CGMCC 3.4600, 48 h. In short, it runs like this:
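Plant-pathogen broth microdilution per NCCLS, in triplicate. F. nivale was grown on PDA, then in broth at 28 °C for 48 h, and suspended at 10^4 hyphae/mL in PDB. Serial dilutions were made from a 4 mg/mL DMSO stock. Alamar blue was the indicator and carbendazim the positive control. After incubation at 28 °C for 48 h, fluorescence was read at 544/590 nm, and IC50 was derived from the inhibition-concentration plot.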

In assay [2] the test system is Pyricularia oryzae. Nature of the assay: Antifungal activity against Pyricularia oryzae CGMCC 3.3283 after 48 hrs by Alamar blue assay. The following applies: CGMCC 3.3283, 48 h. Put shortly:
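Broth microdilution per NCCLS recommendations, in triplicate. Strain grown on PDA, then in broth at 28 °C for 48 h. Final suspension 10^4 hyphae/mL in PDB. Samples from 4 mg/mL DMSO stock, serially diluted. Alamar blue added as indicator; incubated 28 °C for 48 h. Fluorescence read at Ex/Em 544/590 nm. Inhibition plotted against concentration to give IC50.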

Assay [3] relates to Aspergillus flavus. Nature of the assay: Antifungal activity against Aspergillus flavus CGMCC 3.0951 after 48 hrs by Alamar blue assay. The following applies: CGMCC 3.0951, 48 h.

For the compound `C[C@@H]1CC(=O)c2c(coc2-c2c(O)cccc2O)[C@@H]1O` [LEPTOSPHAERIN A], the IC50 in assay [1], in assay [2] and in assay [3] was greater than 150 µM in each case.

`C[C@@H]1CC(O)=C2C(=O)c3c(O)cccc3O[C@]2(C)[C@H]1O` [LEPTOSPHAERIN G]: the IC50 was greater than 150 µM in assay [1], greater than 150 µM in assay [2] and 14.8 µM in assay [3].

As to `CC1=C[C@H](O)[C@@]2(Oc3cccc(O)c3C2=O)[C@H](C)C1=O` [LEPTOSPHAERIN C], the half-maximal inhibitory concentration (IC50) in assay [1] was found to be 144 µM; in assay [2] it was 80.3 µM; in assay [3], 81.4 µM.

For the compound `C[C@@H]1CC(=O)c2c(coc2-c2c(O)cccc2O)[C@H]1O` [LEPTOSPHAERIN B], the IC50 in assay [1], in assay [2] and in assay [3] was greater than 150 µM throughout.

For `COC(=O)Nc1nc2ccccc2[nH]1` [CARBENDAZIM], the IC50 in assay [1] worked out at 2.6 µM; in assay [2] it was 5 µM.

With `Cc1cc(O)c2c(c1O)COc1cccc(O)c1C2=O` [LEPTOSPHAERIN D], the IC50 in assay [1] was 12.5 µM; in assay [2], 18.1 µM; in assay [3], greater than 150 µM.

As to `C[C@@H]1C[C@H](O)[C@H]2C(=O)c3c(O)cccc3O[C@]2(C)[C@H]1O` [LEPTOSPHAERIN F], the half-maximal inhibitory concentration (IC50) in assay [1], in assay [2] and in assay [3] was greater than 150 µM in each case.

As for `C[C@@H]1[C@H](O)[C@@H](C)/C=C/C=C/C=C/C=C/C=C/C=C/C=C/[C@H](O[C@@H]2O[C@H](C)[C@@H](O)[C@H](N)[C@@H]2O)C[C@@H]2O[C@](O)(C[C@@H](O)C[C@@H](O)[C@H](O)CC[C@@H](O)C[C@@H](O)CC(=O)O[C@H]1C)C[C@H](O)[C@H]2C(=O)O` [AMPHOTERICIN B], the IC50 in assay [3] was 3.3 µM.

On to `Cc1cc(CO)c2c(=O)c3c(O)cc(O)cc3oc2c1` [LEPTOSPHAERIN E], for which the concentration for half-maximal inhibition (IC50) in assay [1], in assay [2] and in assay [3] was greater than 150 µM throughout.

For the origin of these results see ChEMBL document CHEMBL1157754, “Polyketides from the ascomycete fungus Leptosphaeria sp” (J Nat Prod, 2010).
